Key:
Rattus norvegicus [1] = assay: Effect evaluated in vivo on 5-HTP accumulation in limbic system after subcutaneous administration; format: functional; details: sc
Method in brief: (§1)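 Male Sprague-Dawley rats (200–300 g) were pretreated with reserpine 5 mg/kg sc 18 h beforehand. Test drug was given at neutral pH, 5 mL/kg. Aromatic amino acid decarboxylase was blocked with NSD 1015. 5-HTP in the dissected brain region was assayed by HPLC with electrochemical detection.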

Rattus norvegicus [2] = assay: Effect evaluated in vivo on 5-HTP accumulation in NE-rich hemispheres at a 25 dose uM/kg(po); format: functional; method in brief: as §1
Rattus norvegicus [3] = assay: Effect evaluated in vivo on 5-HTP accumulation in limbic system at a dose 6.25 umol/kg (p.o.); format: functional
Method in brief: (§2)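 Oral dosing in male Sprague-Dawley rats (200–300 g) pretreated with reserpine 5 mg/kg sc 18 h before. After decarboxylase inhibition with NSD 1015, brain 5-HTP or dopa accumulation (HPLC-electrochemical detection) indexed 5-HT synthesis, DA synthesis (limbic) or NE synthesis (hemispheres, mainly cortex).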

Rattus norvegicus [4] = assay: Effect evaluated in vivo on 5-HTP accumulation in corpus striatum at a dose 25 umol/kg (p.o.); format: functional; method in brief: as §1
Rattus norvegicus [5] = assay: Effect evaluated in vivo on 5-HTP accumulation in NE-rich hemispheres at a 12.5 dose uM/kg(sc); format: functional; method in brief: as §1
Rattus norvegicus [6] = assay: Effect evaluated in vivo on 5-HTP accumulation in limbic system at a dose 3.1 umol/kg (s.c.); format: functional
Method in brief: (§3)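 Male Sprague-Dawley rats (200–300 g) were pretreated with reserpine 5 mg/kg sc 18 h before. Test compound was given sc at 5 mL/kg in neutral solution. 5-HT synthesis rate was indexed by […] 5-HTP accumulation after decarboxylase inhibition with NSD 1015, measured by HPLC-electrochemical detection. Dose-response used 4–6 dose levels, n = 4.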

Rattus norvegicus [7] = assay: Effect evaluated in vivo on NE synthesis in NE-rich hemispheres after perioral administration; format: functional; method in brief: as §2
Rattus norvegicus [8] = assay: Effect evaluated in vivo on 5-HTP accumulation in corpus striatum at a dose 3.1 umol/kg (s.c.); format: functional; method in brief: as §1
Rattus norvegicus [9] = assay: Effect evaluated in vivo on 5-HTP accumulation in limbic system at a dose 0.78 umol/kg (s.c.); format: functional; method in brief: as §1
Rattus norvegicus [10] = assay: Effect evaluated in vivo on NE synthesis in NE-rich hemispheres at a 0.78 dose uM/kg(sc); format: functional
Method in brief: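 Rats pretreated with reserpine 5 mg/kg sc 18 h before received test compound sc at 5 mL/kg in neutral solution. After decarboxylase inhibition with NSD 1015, dopa accumulation in hemispheres (mainly cortex) was measured by HPLC-electrochemical detection as an index of NE synthesis. Dose-response used 4–6 dose levels, n = 4.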

Rattus norvegicus [11] = assay: Effect evaluated in vivo on 5-HTP accumulation in limbic system at a dose 50 umol/kg (s.c.); format: functional; method in brief: as §3
Rattus norvegicus [12] = assay: Effect evaluated in vivo on 5-HTP accumulation in corpus striatum at a dose 1.56 umol/kg (p.o.); format: functional; method in brief: as §1
Rattus norvegicus [13] = assay: Effect evaluated in vivo on 5-HTP accumulation in corpus striatum at a dose 100 umol/kg (p.o.); format: functional; method in brief: as §1
Rattus norvegicus [14] = assay: Effect evaluated in vivo on 5-HTP accumulation in corpus striatum at a dose 6.25 umol/kg (p.o.); format: functional; method in brief: as §1
Rattus norvegicus [15] = assay: Effect evaluated in vivo on 5-HTP accumulation in NE-rich hemispheres at a 1.56 dose uM/kg(po); format: functional; method in brief: as §1
Rattus norvegicus [16] = assay: Effect evaluated in vivo on 5-HTP accumulation in NE-rich hemispheres at a 6.25d ose uM/kg(po); format: functional; method in brief: as §1
D(2) dopamine receptor = D(2) dopamine receptor (Rattus norvegicus, UniProt P61169); assay: Inhibitory activity against Dopamine receptor D2 in rats using [3H]spiperone as radioligand
Chain of D(2) dopamine receptor (P61169 whole entry): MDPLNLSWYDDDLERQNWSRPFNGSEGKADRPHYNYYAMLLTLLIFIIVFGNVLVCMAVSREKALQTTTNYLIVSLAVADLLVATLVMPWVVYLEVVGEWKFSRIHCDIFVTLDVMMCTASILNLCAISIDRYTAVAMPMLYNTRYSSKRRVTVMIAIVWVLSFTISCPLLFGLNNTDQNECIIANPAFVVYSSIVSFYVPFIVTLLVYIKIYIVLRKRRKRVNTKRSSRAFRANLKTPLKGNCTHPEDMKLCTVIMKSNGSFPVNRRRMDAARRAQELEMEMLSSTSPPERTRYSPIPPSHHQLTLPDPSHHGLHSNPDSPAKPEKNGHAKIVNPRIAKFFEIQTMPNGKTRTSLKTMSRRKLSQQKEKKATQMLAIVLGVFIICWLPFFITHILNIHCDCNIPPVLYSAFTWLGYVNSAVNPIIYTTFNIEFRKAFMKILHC
Method in brief: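 Rat striatal membranes in 50 mM potassium phosphate buffer pH 7.4 were incubated with 0.5 nM [3H]spiperone for 10 min at 37 °C. Specific binding was defined with 10 μM 6,7-ADTN.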

Rattus norvegicus [17] = assay: Effect evaluated in vivo on 5-HTP accumulation in NE-rich hemispheres at a 50 dose uM/kg(sc); format: functional; method in brief: as §1
Rattus norvegicus [18] = assay: Effect evaluated in vivo on 5-HTP accumulation in limbic system at a dose 12.5 umol/kg (s.c.); format: functional; method in brief: as §3
Rattus norvegicus [19] = assay: Effect evaluated in vivo on 5-HTP accumulation in corpus striatum after perioral administration; format: functional; method in brief: as §1
Rattus norvegicus [20] = assay: Effect evaluated in vivo on 5-HTP accumulation in corpus striatum at a dose 12.5 umol/kg (s.c.); format: functional; method in brief: as §1
Rattus norvegicus [21] = assay: Effect evaluated in vivo on 5-HTP accumulation in NE-rich hemispheres after subcutaneous administration; format: functional; details: sc; method in brief: as §1
Rattus norvegicus [22] = assay: Effect evaluated in vivo on 5-HTP accumulation in corpus striatum at a dose 0.78 umol/kg (s.c.); format: functional; method in brief: as §1
Rattus norvegicus [23] = assay: Effect evaluated in vivo on 5-HTP accumulation in limbic system at a dose 25 umol/kg (p.o.); format: functional; method in brief: as §2
Rattus norvegicus [24] = assay: Effect evaluated in vivo on 5-HTP accumulation in corpus striatum at a dose 50 umol/kg (s.c.); format: functional; method in brief: as §1
Rattus norvegicus [25] = assay: Effect evaluated in vivo on 5-HTP accumulation in limbic system after perioral administration; format: functional; method in brief: as §1
Rattus norvegicus [26] = assay: The compound was tested in vivo for locomotor activity in rats at 50 umol/kg after subcutaneous administration; format: functional
Method in brief: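 Male Sprague-Dawley rats received reserpine 5 mg/kg sc in the neck 18 h before testing. Test compound was given sc in the neck (n = 4). Rats were placed singly in photocell motility meters immediately after dosing, and counts were accumulated over 30 min (tests 9 a.m.–1 p.m.). Gross behaviour, including 5-HT syndrome, was observed throughout.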

Rattus norvegicus [27] = assay: Effect evaluated in vivo on 5-HTP accumulation in limbic system at a dose 1.56 umol/kg (p.o.); format: functional; method in brief: as §2
Rattus norvegicus [28] = assay: Effect evaluated in vivo on 5-HTP accumulation in NE-rich hemispheres at a 100 dose uM/kg(po); format: functional; method in brief: as §1
Rattus norvegicus [29] = assay: Effect evaluated in vivo on 5-HTP accumulation in corpus striatum after subcutaneous administration; format: functional; details: sc; method in brief: as §1
Rattus norvegicus [30] = assay: Effect evaluated in vivo on 5-HTP accumulation in NE-rich hemispheres at a 3.1 dose uM/kg(sc); format: functional; method in brief: as §1
Rattus norvegicus [31] = assay: Effect evaluated in vivo on 5-HTP accumulation in limbic system at a dose 100 umol/kg (p.o.); format: functional; method in brief: as §2
[32] = target: T1, 5-hydroxytryptamine receptor 1A (Rattus norvegicus, UniProt P19327); assay: Inhibitory activity against 5-hydroxytryptamine 1A receptor in rats, using [3H]8-OH-DPAT as radioligand
T1 sequence (P19327 whole entry): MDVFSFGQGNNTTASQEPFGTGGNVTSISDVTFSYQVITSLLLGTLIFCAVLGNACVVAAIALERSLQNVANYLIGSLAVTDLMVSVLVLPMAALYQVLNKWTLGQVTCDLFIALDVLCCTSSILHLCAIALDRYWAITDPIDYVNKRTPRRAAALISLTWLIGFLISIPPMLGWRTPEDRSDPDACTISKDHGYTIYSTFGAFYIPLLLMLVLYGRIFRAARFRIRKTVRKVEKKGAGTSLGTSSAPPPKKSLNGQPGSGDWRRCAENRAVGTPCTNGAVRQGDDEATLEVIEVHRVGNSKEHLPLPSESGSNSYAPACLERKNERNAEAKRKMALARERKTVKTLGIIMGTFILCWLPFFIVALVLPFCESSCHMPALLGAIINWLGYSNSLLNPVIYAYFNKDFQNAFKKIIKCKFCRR
Method in brief: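 Rat whole-brain membranes (minus brainstem and cerebellum) in 50 mM Tris pH 8.0 with 120 mM NaCl, 4 mM CaCl2, 4 mM MgCl2 and 10 μM pargyline. Rapid filtration, then scintillation counting. Nonspecific binding defined with 10 μM 5-HT. IC50 by semi-log plot and linear regression.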

With CCCN1CCc2cccc(OC)c2CC1 the ED50 (Rattus norvegicus [1]) was 1.5 µmol/kg, the Control (Rattus norvegicus [2]) was 58% and the Control (Rattus norvegicus [3]) was 77%. It also gave a Control (Rattus norvegicus [4]) of 65%, a Control (Rattus norvegicus [5]) of 48% and a Control (Rattus norvegicus [6]) of 48%. For the same compound, the ED50 (Rattus norvegicus [7]) was 13 µmol/kg, the Control (Rattus norvegicus [8]) was 53% and the Control (Rattus norvegicus [9]) was 99%. The Control (Rattus norvegicus [10]) was 92%, the Control (Rattus norvegicus [11]) was 61% and the Control (Rattus norvegicus [12]) was 97%. It also gave a Control (Rattus norvegicus [13]) of 56%, a Control (Rattus norvegicus [14]) of 79% and a Control (Rattus norvegicus [15]) of 101%. The Control (Rattus norvegicus [16]) was 84%, the IC50 (D(2) dopamine receptor) was 3600 nM and the Control (Rattus norvegicus [17]) was 58%. It also gave a Control (Rattus norvegicus [18]) of 42%, an ED50 (Rattus norvegicus [19]) of 10 µmol/kg and a Control (Rattus norvegicus [20]) of 48%. For the same compound, the ED50 (Rattus norvegicus [21]) was 1.5 µmol/kg, the Control (Rattus norvegicus [22]) was 74% and the Control (Rattus norvegicus [23]) was 58%. It also gave a Control (Rattus norvegicus [24]) of 63%, an ED50 (Rattus norvegicus [25]) of 7 µmol/kg and a Locomotor activity (Rattus norvegicus [26]) of 197. It also gave a Control (Rattus norvegicus [27]) of 99%, a Control (Rattus norvegicus [28]) of 53% and an ED50 (Rattus norvegicus [29]) of 1 µmol/kg. The Control (Rattus norvegicus [30]) was 47%, the Control (Rattus norvegicus [31]) was 47% and the IC50 [32] was 63 nM.

Reference: ChEMBL document CHEMBL1125331, “6-Hydroxy-3-n-propyl-2,3,4,5-tetrahydro-1H-3-benzazepine and analogs: new centrally acting 5-HT1A receptor agonists” (J Med Chem, 1992)
